The source made the active and inactive calls. The rule behind the calls is not given here.
Columns and labels:
[1] = target: Sodium-dependent serotonin transporter (Rattus norvegicus) (UniProt P31652); assay: Inhibition of SERT-mediated 5-HT uptake in Wistar rat brain synaptosomes at 0.2 uM; type: subcellular
Mus musculus [2] = assay: Increase in spontaneous locomotor activity in ICR Swiss mouse at 10 mg/kg, ip measured after 30 to 270 mins post compound administration; type: functional, organism-based; set-up: dose 10 mg/kg
Summary of the method: (§1)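 Male ICR Swiss mice (20-25 g), compound in saline ip, housed three per cage at ≤18 °C. Starting 30 min and 4.5 h after injection, each mouse was placed in a circular actophotometer (25 cm diameter, four photocells, central light) for 30 min. A count was scored per cross of two consecutive beams (locomotion only). Means of at least eight animals per group.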

[3] = Toxicity in ip dosed ICR Swiss mouse; type: organism-based; conditions: in vivo
Rattus norvegicus [4] = assay: Reduction in 5-HT level in Wistar rat brain synaptosomes at 15 mg/kg, ip measured after 4 hrs by fluorometric assay; type: functional; set-up: scale not given: the % may be the effect or the level left; conditions: route intraperitoneal
Rattus norvegicus [5] = assay: Reduction in 5-HT level in Wistar rat brain synaptosomes at 15 mg/kg, ip measured after 24 hrs by fluorometric assay; type: functional; set-up: scale not given: the % may be the effect or the level left; conditions: route intraperitoneal
Rattus norvegicus [6] = assay: Inhibition of SERT-mediated 5-HT uptake in Wistar rat brain at 15 mg/kg, ip measured after 24 hrs; type: functional; conditions: route intraperitoneal
Summary of the method: (§2)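 Male Wistar-derived rats were dosed ip (saline vehicle) and killed 24 h or 7 days later. Whole brains were homogenized in 8 vol 0.25 M sucrose.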

Rattus norvegicus [7] = assay: Inhibition of SERT-mediated 5-HT uptake in Wistar rat brain at 15 mg/kg, ip measured after 7 days; type: functional; conditions: 168 h, route intraperitoneal; summary of the method: as §2
Rattus norvegicus [8] = assay: Reduction in 5-HT level in Wistar rat brain synaptosomes at 15 mg/kg, ip measured after 7 days by fluorometric assay; type: functional; set-up: scale not given: the % may be the effect or the level left; conditions: route intraperitoneal
[9] = target: Sodium-dependent serotonin transporter (Rattus norvegicus, UniProt P31652); assay: Inhibition of SERT-mediated 5-HT uptake in Wistar rat brain synaptosomes; type: subcellular
[10] = Inhibition of MAO in Wistar rat brain using [3H]serotonin as substrate
Rattus norvegicus [11] = species: Rattus norvegicus; assay: Ratio of PCA IC50 to compound IC50 for MAO in Wistar rat brain using [3H]serotonin as substrate
Mus musculus [12] = assay: Increase in spontaneous locomotor activity in ICR Swiss mouse at 10 mg/kg, ip measured after 4 hrs post compound administration; type: functional, organism-based; set-up: dose 10 mg/kg; summary of the method: as §1
Rattus norvegicus [13] = assay: Inhibition of SERT-mediated 5-HT uptake in Wistar rat brain at 7.5 mg/kg, ip measured after 7 days; type: functional; conditions: 168 h, route intraperitoneal; summary of the method: as §2
Rattus norvegicus [14] = assay: Reduction in 5-HT level in Wistar rat brain synaptosomes at 7.5 mg/kg, ip measured after 7 days by fluorometric assay; type: functional; set-up: scale not given: the % may be the effect or the level left; conditions: route intraperitoneal
Rattus norvegicus [15] = assay: Inhibition of SERT-mediated 5-HT uptake in Wistar rat brain at 7.5 mg/kg, ip measured after 24 hrs; type: functional; conditions: route intraperitoneal; summary of the method: as §2
Rattus norvegicus [16] = assay: Reduction in 5-HT level in Wistar rat brain synaptosomes at 7.5 mg/kg, ip measured after 24 hrs by fluorometric assay; type: functional; set-up: scale not given: the % may be the effect or the level left; conditions: route intraperitoneal
Rattus norvegicus [17] = assay: Reduction in 5-HT level in Wistar rat brain synaptosomes at 7.5 mg/kg, ip measured after 4 hrs by fluorometric assay; type: functional; set-up: scale not given: the % may be the effect or the level left; conditions: route intraperitoneal

Sodium-dependent serotonin transporter (Rattus norvegicus), sequence (P31652 whole entry): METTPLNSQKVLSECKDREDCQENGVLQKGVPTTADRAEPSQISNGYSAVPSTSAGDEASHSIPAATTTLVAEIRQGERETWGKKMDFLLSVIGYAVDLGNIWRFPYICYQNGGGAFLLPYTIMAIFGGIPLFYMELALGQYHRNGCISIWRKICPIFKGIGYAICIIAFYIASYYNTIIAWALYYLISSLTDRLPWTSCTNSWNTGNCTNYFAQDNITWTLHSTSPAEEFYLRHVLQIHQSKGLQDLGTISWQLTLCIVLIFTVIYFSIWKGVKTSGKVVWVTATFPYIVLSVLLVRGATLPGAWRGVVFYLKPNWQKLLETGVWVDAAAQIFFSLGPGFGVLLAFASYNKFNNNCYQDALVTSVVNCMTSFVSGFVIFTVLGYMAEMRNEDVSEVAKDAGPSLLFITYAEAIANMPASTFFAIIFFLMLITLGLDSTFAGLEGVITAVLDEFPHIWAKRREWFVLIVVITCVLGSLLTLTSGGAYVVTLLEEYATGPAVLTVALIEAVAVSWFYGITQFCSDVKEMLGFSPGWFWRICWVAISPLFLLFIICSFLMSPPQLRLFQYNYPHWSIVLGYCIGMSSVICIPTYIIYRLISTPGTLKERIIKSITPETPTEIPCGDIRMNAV
Sodium-dependent serotonin transporter, sequence (P31652 whole entry): as above

CC(N)Cc1sccc1Cl.Cl (racemic)
inhibition [1]: 6.6%
Activity (Mus musculus [2]): inactive
LD50 [3]: 101 mg/kg
Activity (Rattus norvegicus [4]): 2.8%

CC(N)Cc1cc(Cl)cs1.Cl (racemic)
inhibition [1]: 18.7%
Activity (Mus musculus [2]): Active
LD50 [3]: 128 mg/kg
Activity (Rattus norvegicus [5]): 18.3%
inhibition in vivo at 15 mg/kg (Rattus norvegicus [6]): 6.7%
Activity (Rattus norvegicus [4]): 22.1%

CC(N)Cc1cccs1.Cl (racemic)
inhibition [1]: 5.3%
Activity (Mus musculus [2]): Active
LD50 [3]: 162 mg/kg
Activity (Rattus norvegicus [4]): 4.3%

CC(N)Cc1cc(Cl)c(Cl)s1.Cl (racemic)
inhibition [1]: 40.5%
Activity (Mus musculus [2]): Active
inhibition in vivo at 15 mg/kg (Rattus norvegicus [7]): 32.4%
LD50 [3]: 133 mg/kg
Activity (Rattus norvegicus [5]): 50.7%
Activity (Rattus norvegicus [8]): 41.6%
inhibition in vivo at 15 mg/kg (Rattus norvegicus [6]): 30.4%
IC50 [9]: 450 nM
Activity (Rattus norvegicus [4]): 49.3%

CC(N)Cc1scc(Cl)c1Cl.Cl (racemic)
inhibition [1]: 27.5%
Activity (Mus musculus [2]): Active
LD50 [3]: 121 mg/kg
IC50 [10]: 250 nM
Activity (Rattus norvegicus [5]): 11.7%
inhibition in vivo at 15 mg/kg (Rattus norvegicus [6]): 0.4%
Ratio IC50 (Rattus norvegicus [11]): 15
Activity (Rattus norvegicus [4]): 10.3%

CC(N)Cc1ccc(Cl)s1.Cl (racemic)
inhibition [1]: 17.7%
Activity (Mus musculus [2]): Active
Activity (Mus musculus [12]): Active
LD50 [3]: 113 mg/kg
Activity (Rattus norvegicus [5]): 15.4%
inhibition in vivo at 15 mg/kg (Rattus norvegicus [6]): 4.1%
Activity (Rattus norvegicus [4]): 14.5%

CC(N)Cc1sc(Cl)cc1Cl.Cl (racemic)
inhibition [1]: 19.4%
Activity (Mus musculus [2]): inactive
LD50 [3]: 135 mg/kg
IC50 [10]: 2500 nM
Activity (Rattus norvegicus [5]): 13.3%
inhibition in vivo at 15 mg/kg (Rattus norvegicus [6]): 24.5%
Activity (Rattus norvegicus [4]): 12.1%

CC(N)Cc1ccc(Cl)cc1.Cl (racemic)
inhibition in vivo at 7.5 mg/kg (Rattus norvegicus [13]): 34.3%
inhibition [1]: 38.4%
Activity (Mus musculus [12]): Active
LD50 [3]: 64 mg/kg
IC50 [10]: 3700 nM
Activity (Rattus norvegicus [14]): 63.7%
inhibition in vivo at 7.5 mg/kg (Rattus norvegicus [15]): 45.5%
Activity (Rattus norvegicus [16]): 47.6%
Activity (Rattus norvegicus [17]): 48.6%
IC50 [9]: 500 nM

From ChEMBL document CHEMBL3244091, “Effects of thiophene analogues of chloroamphetamines on central serotonergic mechanisms” (J Med Chem, 1978)
